Screens from PubChem BioAssay.
Only some compounds are listed: those with a hit (about 4.8% of all), similar ones and a draw of the others.
PAFAH1B2 inh – PAFAH1B2 enzyme inhibitors, primary screen, biochemical, fluorescence polarization, human; recombinant PAFAH1B2, FP-rhodamine activity probe; AID 492953, 2010; actives 1.2% (n = 340,000); inhibition, % at 3.39 µM; Platelet-activating factor acetylhydrolase IB subunit alpha2 (Homo sapiens), P68402;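 active = inhibition above the mean of all tested compounds plus 3 SD, cut at about 24% in these data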;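 also: 0% = enzyme with DMSO and 100% = wells lacking PAFAH1B2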
Target sequence (P68402 whole entry, looked up): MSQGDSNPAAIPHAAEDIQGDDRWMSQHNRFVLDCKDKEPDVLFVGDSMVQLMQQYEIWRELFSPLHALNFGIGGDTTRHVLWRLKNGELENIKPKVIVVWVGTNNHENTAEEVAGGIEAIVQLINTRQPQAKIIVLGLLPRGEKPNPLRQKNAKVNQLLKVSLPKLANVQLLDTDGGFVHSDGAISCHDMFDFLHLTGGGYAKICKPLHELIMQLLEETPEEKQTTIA
NR3A LBD binder – binders of NR3A ligand-binding domain, primary screen, biophysical, differential scanning fluorimetry, uHTS. Glutamate receptor ionotropic, NMDA 3A (GRIN3A) ligand-binding domain. NR3A LBD differential scanning fluorimetry, Tm shift; 0% = protein alone, 100% = glycine-bound protein. Tm shift relative to glycine control, % at 25 µM. actives 2.5% (n = 340,000). AID 1259313, 2017;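 active = melting temperature shift of at least 10% of the positive control shift, at one fixed dose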
PAFAH2 FP inh – PAFAH2 enzyme inhibitors, primary screen, biochemical, fluorescence polarization, human. recombinant PAFAH2, FP-rhodamine activity probe. inhibition, % at 3.39 µM. actives 0.99% (n = 340,000). AID 492956, 2010. Platelet-activating factor acetylhydrolase 2, cytoplasmic (Homo sapiens), Q99487;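 active = inhibition above the mean over all tested compounds plus 3 SD, cut at about 30% in these data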;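 also: inhibitors block probe labeling of enzyme so polarization drops; 0% = enzyme with DMSO and 100% = wells lacking PAFAH2 protein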
pPAFAH inh – pPAFAH enzyme inhibitors, primary screen, biochemical, fluorescence polarization, human; recombinant pPAFAH, FP-rhodamine probe fluorescence polarization; inhibition, % at 3.39 µM; actives 1.5% (n = 330,000);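 active = inhibition above the mean inhibition across the screen plus 3 SD, cut at about 25% in these data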;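 also: inhibitors block binding of the rhodamine activity-based probe so polarization drops; 0% = enzyme with DMSO and 100% = wells lacking pPAFAH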
UCH37 inh – inhibitors of human UCH37 deubiquitinase, primary screen, biochemical, Ub-AMC cleavage, fluorescence; Ubiquitin carboxyl-terminal hydrolase isozyme L5 (Homo sapiens), Q9Y5K5; purified proteasome/UCH37; inhibition, % (test concentration not listed); actives 0.33% (n = 330,000);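 active = mean inhibition over replicate wells above about 20%, limit read from the data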;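 also: 0% = compound-free wells with enzyme and 100% = wells lacking proteasome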
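System: Proteasome-associated human UCH37 deubiquitinase; Input: 0.15 nM proteasome in added enzyme buffer; Also added: Ub-AMC substrate from 1 µM stock; Incubation: 30 min compound-proteasome preincubation then 25 min substrate reaction, room temperature; Detection: fluorescence, ex 355 nm, em 460 nm; Read-out: % inhibition of Ub-AMC cleavage fluorescence; Benchmarks: no-proteasome and no-compound wells.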
PAFAH1B3 inh – PAFAH1B3 enzyme inhibitors, primary screen, biochemical, fluorescence polarization, human; Platelet-activating factor acetylhydrolase IB subunit alpha1 (Homo sapiens), Q15102; recombinant PAFAH1B3, FP-rhodamine probe; inhibition, % at 3.39 µM; actives 0.28% (n = 340,000); AID 492972, 2010;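 active = inhibition above the screen-wide average of all tested compounds plus 3 SD, cut at about 25% in these data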;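 also: 0% = enzyme with DMSO only and 100% = wells lacking PAFAH1B3 protein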
Target sequence (Q15102 whole entry, looked up): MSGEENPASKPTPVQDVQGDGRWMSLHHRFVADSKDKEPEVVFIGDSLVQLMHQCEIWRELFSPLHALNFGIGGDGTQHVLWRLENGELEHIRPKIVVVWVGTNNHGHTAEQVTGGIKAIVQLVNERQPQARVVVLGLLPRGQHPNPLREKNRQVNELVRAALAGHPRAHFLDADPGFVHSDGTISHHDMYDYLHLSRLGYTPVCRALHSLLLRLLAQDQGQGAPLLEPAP
PAFAH2 confirm – PAFAH2 enzyme inhibitors, confirmation, biochemical, fluorescence polarization, human; recombinant PAFAH2, FP-rhodamine activity probe; actives 65% (n = 2,300); AID 493030, 2011; shares compounds with PAFAH2 FP inh; inhibition, % at 3.39 µM;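 active = mean inhibition over three repeats above a set limit taken from the earlier primary screen, cut at about 30% in these data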;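 also: inhibitor blocks binding of rhodamine activity probe so polarization falls; 0% = enzyme with DMSO and 100% = wells lacking PAFAH2 protein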
Starred values were filed as active, the others as inactive; . = not tested or not shown.

SMILES | PAFAH1B2 inh | NR3A LBD binder | PAFAH2 FP inh | pPAFAH inh | UCH37 inh | PAFAH1B3 inh | PAFAH2 confirm
CCOC(=O)Cn1cnc2c(cnn2-c2ccc(Cl)cc2)c1=O | -4 | -1 | -3 | 6 | 0 | 8 | .
Cn1nccc1C(=O)OCC(=O)Nc1cccc(Cl)c1 | 7 | -1 | 66* | 3 | 4 | 2 | 52*
CC(C)CSC1=NSC2=NC(=O)/C(=C\c3coc4ccccc4c3=O)C(=N)N12 | 23 | 7 | 36* | 10 | -12 | 21 | 22
Cc1cc(N=CN(C)C)on1 | . | . | . | . | 4 | . | .
Cc1ccnn1-c1ccc(C(=O)OCC(=O)Nc2ccc(F)cc2)cc1 | 4 | -3 | 55* | . | 3 | 0 | 60*
NS(=O)(=O)c1cccc(NC(=O)COC(=O)CC2CC3CCC2C3)c1 (centres undefined) | 21 | -2 | 35* | 2 | 3 | 5 | 19
CCc1nnc(NC(=O)CSc2nnc(-c3ccccc3NC(=O)c3ccccc3)o2)s1 | 4 | -1 | 34* | 0 | -20 | 3 | -3
O=S1(=O)CCOC[C@H](Cc2ccccc2)N1Cc1cccc(F)c1 | 5 | 5 | 3 | 3 | -1 | 3 | .
CN1CCN(c2nc(-c3cccnc3)nc3scc(-c4ccccc4)c23)CC1 | 6 | -2 | -2 | -1 | -5 | 4 | .
COc1ccccc1/C=N/OC(=O)c1ccc(C)cc1 | 1 | 3 | 87* | 11 | . | -2 | 75*
N#C/C(=C\c1ccc(OCc2cccc(C(=O)O)c2)cc1)C(=O)NCc1ccco1 | 12 | 1 | 37* | -3 | 5 | 13 | 28
O=C(COC(=O)c1cccc(S(=O)(=O)N2CCCC2)c1)Nc1ccccc1 | 5 | -1 | 72* | 8 | 7 | 8 | 76*
O=C(NN=Cc1c[nH]c2ccccc12)c1ccc([N+](=O)[O-])cc1Cl | . | . | . | . | 4 | . | .
CCOC(=O)Nc1nc(-c2ccccc2)c(C(=O)c2ccccc2)s1 | 11 | -1 | 41* | 4 | -1 | 10 | 42*
Cc1ccc(Oc2coc3cc(OC(=O)c4cccs4)ccc3c2=O)cc1 | 7 | -2 | -8 | 4 | -11 | -3 | .
CCc1ccc(C(=O)NN=C(C)c2ccncc2)s1 | . | . | . | . | 5 | . | .
CN(C)S(=O)(=O)N(CC(=O)N(Cc1ccccc1)Cc1ccccc1)c1ccccc1 | -2 | 0 | 38* | 5 | 2 | -2 | 24
COc1cc(-c2cccs2)cc(=O)c2c(C)oc(C)c12 | 4 | 1 | 32* | 22 | 1 | 7 | 6
COc1ccc(OC)c(CCNC(=O)CN2C(=O)CCSc3ccccc32)c1 | 16 | -4 | 36* | 2 | 6 | 17 | -7
COc1ccc(C(=O)OCC(=O)NC2CCCC2)c(OC)c1 | -1 | 0 | 70* | 6 | 1 | 0 | 56*
Cc1cc(Br)c(NC(=O)COC(=O)C2CCCCC2)c(Br)c1 | -1 | 0 | 33* | 7 | 4 | -3 | 32*
CCN(C(=O)CSc1ccc2c(c1)OCCO2)C1CCS(=O)(=O)C1 (centres undefined) | 1 | 3 | -3 | 1 | -1 | 8 | .
O=C(COC(=O)c1cccs1)NC1CCCC1 | -1 | 1 | 81* | 12 | 2 | 1 | 74*
Nc1[nH]n2c(=O)cc(-c3ccccc3)nc2c1N=Nc1ccccc1 | 14 | 16* | 32* | 9 | 9 | 9 | 27
CCCC(=O)Nc1nc(C)c(-c2csc(Nc3ccccc3OC)n2)s1 | 3 | -6 | 2 | 22 | -3 | 12 | .
SMILES | PAFAH1B2 inh | NR3A LBD binder | PAFAH2 FP inh | pPAFAH inh | UCH37 inh | PAFAH1B3 inh | PAFAH2 confirm
COc1ccc2c(c1)cc(C(=O)NN=Cc1c(O)c(C(=O)O)cc3ccccc13)n2C | . | . | . | . | -3 | . | .
Cc1cc(C)n(N=Cc2c(O)ccc3ccccc23)c(=O)c1C(N)=O | . | . | . | . | 5 | . | .
COc1cccc(/C=C/C(=O)OCC(=O)NCC2CCCO2)c1OC (centres undefined) | 1 | 0 | 51* | 5 | 6 | 3 | 35*
C/C=C/C(=O)OCC(=O)Nc1cc(-c2cc(C)c(C)cc2C)nn1-c1ccccc1 | -1 | -3 | 41* | -5 | 4 | -4 | 30*
CCc1c(C(=O)NN=Cc2cn[nH]c2-c2ccc(F)cc2)csc1C | . | . | . | . | 6 | . | .
CC(NS(=O)(=O)c1ccc(Cl)c(Cl)c1)C(=O)OCC(=O)Nc1ccc2c(c1)OCO2 (centres undefined) | 3 | -4 | 31* | 11 | -1 | 5 | 24
COc1cc(/C=C/C(=O)OCC(=O)Nc2cc(S(=O)(=O)N3CCCCC3)ccc2C)ccc1O | -2 | -8 | 75* | 12 | -9 | -5 | 79*
CCCNC(=O)COC(=O)c1ccc(Cl)c(S(=O)(=O)N2CCCC2)c1 | 1 | 4 | 34* | 9 | 2 | -1 | 16
CCCCCCSC1=C(C#N)C(c2ccccc2)CC(=O)N1 (centres undefined) | 12 | 4 | 1 | 13 | 2 | 3 | .
COc1cc2nc(NC(=O)c3ccccc3)[nH]c(=O)c2cc1OC | 3 | -2 | 7 | 3 | 8 | 5 | .
O=S(=O)(c1ccc(Cl)cc1)N1CCC(N2CCCCCC2)CC1 | 3 | 3 | -1 | -2 | 1 | 7 | .
COc1ccccc1C=NOC(=O)c1ccc(F)cc1 | . | . | . | . | 2 | . | .
COc1cccc(CNc2ccc(Br)cn2)c1O | 4 | 1 | 75* | 0 | 2 | 2 | 4
COc1ccc(C(=O)OCn2nnc3ccccc3c2=O)cc1 | 8 | 0 | 43* | -2 | -4 | -4 | 37*
CC(=O)c1ccccc1OC(=O)c1ccc(-c2ccccc2)cc1 | 0 | 2 | -1 | 2 | 9 | 6 | .
O=C(CNc1n[nH]c(=O)[nH]c1=O)NN=CC1CC=CCC1 (centres undefined) | . | . | . | . | 2 | . | .
CN(Cc1nc(-c2cnccn2)no1)Cc1cccc2ccccc12 | 4 | -1 | 4 | 1 | 5 | 4 | .
O=[N+]([O-])c1ccccc1S(=O)(=O)Nc1cccc(-c2ccc(N3CCCC3)nn2)c1 | 2 | -20 | 109* | 3 | 3 | 3 | 4
